Assay outcomes deposited in PubChem by several laboratories.
core dimer inh: HCV core protein dimerization inhibition; inhibition, % at 5 µM; 300,000 compounds, 0.33% hits; AID 1899; TR-FRET GST/Flag-core106 dimerization, 1536-well;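 active = inhibition above the mean of all tested compounds plus 3 SD, set per screening campaign, cut at about 45% in these data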
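System – GST-tagged and Flag-tagged HCV core protein residues 1-106 · Repeats – one well for each compound · Technique – TR-FRET 671 and 617 nm emission · Doses – one concentration, 5 µM, in 0.5% DMSO · Times – 4 h, 22.5 °C incubation · Also added – Eu donor and XL665 acceptor anti-tag antibodies · Measure – percent inhibition of core106 dimerization signal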
GPR7 antag: human neuropeptides B/W receptor 1 antagonism; P48145; GPR7-expressing cells, fluorescence antagonist assay; inhibition, % at 4.4 µM; 290,000 compounds, 1.1% hits; AID 1861; in the data active = inhibition above about 16%, passing the limit was not always enough;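 note: cells stimulated with the agonist NPW; 0% = agonist with vehicle and 100% = vehicle without agonist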
EBNA-1 inhibitor: blocks EBNA-1 binding to DNA | EBNA-1 DNA binding, fluorescence polarization | inhibition, % at 14.8 µM | 300,000 compounds, 0.34% hits | AID 1950; in the data active = inhibition above about 28%
NS3 helicase inh: inhibitors of Hepatitis C virus NS3 helicase. 290,000 compounds, 0.56% hits. NS3 helicase DNA unwinding, Cy5 molecular beacon fluorescence. AID 1800. inhibition, % at 10.9 µM;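 active = inhibition above the mean of all tested compounds plus 3 SD, set per campaign, cut at about 35% in these data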;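 note: 0% = DMSO wells and 100% = thioflavine S control wells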
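Compound dosing – single dose, 10.9 µM nominal final, DMSO 0.8% final · System – NS3 helicase fragment of HCV · Buffer or medium – MOPS pH 6.5, MgCl2, DTT, Tween20, BSA · Signal – Cy5 beacon fluorescence read at start and 1 h · Also added – annealed dual-labelled DNA beacon duplex, ATP-started · Schedule – 1 h at 25 °C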
EBV gp42 block: blocks Epstein-Barr virus glycoprotein 42 binding | Q1HVG2 | Fluorescence polarization binding assay, mP read-out | inhibition, % (tested at 21.74 µM) | 220,000 compounds, 0.42% hits; in the data active = inhibition above about 50%
Target sequence (Q1HVG2 whole entry, looked up): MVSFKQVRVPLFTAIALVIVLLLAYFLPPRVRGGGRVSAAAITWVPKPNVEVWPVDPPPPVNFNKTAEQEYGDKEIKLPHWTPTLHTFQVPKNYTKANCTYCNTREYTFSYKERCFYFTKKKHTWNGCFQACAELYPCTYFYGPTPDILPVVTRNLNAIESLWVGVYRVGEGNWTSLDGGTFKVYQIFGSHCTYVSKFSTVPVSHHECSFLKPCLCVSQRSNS
ZTA counter: ZTA (EBV) inhibition in EBNA-1 counter-screen; ZTA-DNA binding, fluorescence polarization; P03206; 320,000 compounds, 0.15% hits; AID 2234; inhibition, % at 11 µM; in the data active = inhibition above about 33%
Target sequence (P03206 whole entry, looked up): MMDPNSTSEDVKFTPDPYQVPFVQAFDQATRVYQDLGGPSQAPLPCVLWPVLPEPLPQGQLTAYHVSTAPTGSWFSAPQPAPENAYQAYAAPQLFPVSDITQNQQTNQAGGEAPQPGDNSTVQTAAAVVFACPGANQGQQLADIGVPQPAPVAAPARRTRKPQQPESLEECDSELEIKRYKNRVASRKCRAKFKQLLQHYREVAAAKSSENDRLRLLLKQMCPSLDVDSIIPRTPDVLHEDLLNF
NS3 helicase cf: HCV NS3 helicase inhibition, confirmation assay; shares compounds with NS3 helicase inh; 1,600 compounds, 31% hits; NS3 helicase DNA unwinding, Cy5 molecular beacon fluorescence; AID 1943; inhibition, % at 10.9 µM;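 active = inhibition above the mean of all tested compounds plus 3 SD, cutoff set per campaign, cut at about 36% in these data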
DNA FID counter: displaces DNA intercalator in HCV helicase counter-screen; shares compounds with NS3 helicase inh; DNA fluorescent intercalator displacement, fluorescence; 1,600 compounds, 4% hits; inhibition, % at 7.9 µM; in the data active = inhibition above about 37%;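 note: 0% = vehicle and 100% = reference compound; higher means more displacement of ethidium bromide from the DNA hairpin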
FID counter DR: counter-screen for HCV NS3 helicase inhibitors: DNA intercalator displacement dose response | shares compounds with NS3 helicase inh | fluorescent intercalator displacement from DNA, fluorescence | IC50, µM | 120 tested, under 10 active | AID 2172; call rule not given here
* hit, by the source's call; . = not tested or not shown; + = active, no number. This is a sample that favours compounds with a hit; in the whole collection about 2.3% have one here.

SMILES	core dimer inh	GPR7 antag	EBNA-1 inhibitor	NS3 helicase inh	EBV gp42 block	ZTA counter	NS3 helicase cf	DNA FID counter	others
Cn1c(C(=O)N2CCCC2)cc2c(=O)n(C)c3ccccc3c21	.	-9	.	4	-1	.	.	.
COc1ccc2ccccc2c1C(=O)/C=C\c1ccoc1	21	-10	-1	55*	-6	3	9	4
CC1=NN(C(N)=S)C(=O)C1N=Nc1ccc(C)c(Br)c1 (centres undefined)	-15	-5	4	40*	.	-9	-19	13
CCOC(=O)C1=C(C)NC(C)=C(C(=O)OC)C1c1ccco1 (centres undefined)	-3	-10	-5	37*	-8	7	-5	10
N#C/C(=C\c1ccc([N+](=O)[O-])cc1)c1ccccn1	3	-10	-1	2	-8	13	.	.
COc1cc([N+](=O)[O-])cc(/C=N/NC(=O)C(C)Nc2cccc3ccccc23)c1O (centres undefined)	-12	-8	4	37*	-10	1	39*	16
CC(C)N1C(=O)CC(Nc2ccc(N3CCOCC3)cc2)C1=O (centres undefined)	-1	4	-12	39*	-23	10	-2	-5
CCOC(=O)CC(=O)CSc1nc(N)c(C#N)c(-c2ccc(F)cc2)c1C#N	4	0	-8	57*	-1	13	-3	5
CC1=NNC(=O)c2ccccc2O1	2	-1	-4	4	-4	7	.	.
C=CCNC(=S)N(C1CCCCC1)C1CCCCC1	3	-16	-6	0	-3	20	.	.
O=C(Nc1cc(C(F)(F)F)ccc1N1CCOCC1)C1Cc2ccccc2CN1C(=O)c1ccco1 (centres undefined)	7	40*	-4	57*	9	1	-7	-23
CC(=O)c1cccc(Nc2nc(-c3cccnc3)cs2)c1	.	-13	.	44*	.	.	6	-10
Cc1cc(NC(=O)Nc2ccc(Cl)c(Cl)c2)no1	-5	.	-9	.	.	-9	.	.
CN(C)c1ccc(N2CN=C3SCC(=O)N3C2)cc1	-38	23	+	59*	-4	+	-6	27
COc1cc(-c2noc(C)c2/C=C/c2ccc(C(=O)O)cc2)cc(OC)c1OC	-4	5	5	23	.	-3	.	.
O=c1c(C(c2ccc(Cl)cc2)c2c(O)nc3n(c2=O)CCS3)c(O)nc2n1CCS2	1	7	4	47*	-7	10	23	2
O=c1c2ccccc2ncn1CCOc1ccccc1[N+](=O)[O-]	0	13	-8	-9	-14	-8	.	.
Cc1ccc(OCc2n[nH]c(=S)n2-c2ccc(Br)cc2)cc1	4	2	-4	37*	.	-9	0	-22
O=C(NCc1cccnc1)c1ccc(CS(=O)(=O)Cc2ccc(Cl)cc2)o1	-7	5	6	5	9	0	.	.
Nc1c(C(=O)Nc2ccccc2F)sc2nc(-c3ccco3)ccc12	48*	11	0	59*	17	-9	74*	6	FID counter DR=>79
COc1cccc(-c2nc(-c3ccccc3)c(-c3ccccc3)[nH]2)c1OCC(=O)O	.	-9	.	46*	.	.	64*	-12
CCCn1c(SCC(=O)Nc2cccc(S(=O)(=O)N(C)C)c2)nc2ccccc2c1=O	4	-5	12	0	-7	10	.	.
CCc1nc2ccccc2n1CC1CC1(Cl)Cl (centres undefined)	-1	-11	1	4	4	3	.	.
CC(=O)N1CN(C2CC(C)(C)NC(C)(C)C2)Cc2c1sc1c2CCCC1	3	7	-9	-13	-5	10	.	.
O=P(OC1CCCCC1)(OC1CCCCC1)C(O)c1ccccc1 (centres undefined)	1	9	6	6	-10	9	.	.
CCCc1cc(=O)oc2cc(C)c(CN3CCCC3)c(O)c12	53*	-4	-9	40*	-16	-23	41*	-22
